Test results reported in ChEMBL document CHEMBL1150768, “Conformationally constrained analogues of N-(piperidinyl)-5-(4-chlorophenyl)-1-(2,4- dichlorophenyl)-4-methyl-1H-pyrazole-3-carboxamide (SR141716): design, synthesis, computational analysis, and biological evaluations” (J Med Chem, 2008).

What was measured:
Cannabinoid receptor 1 [1] = target: T1, Cannabinoid receptor 1 (Homo sapiens, UniProt P21554); experiment: biochemical; assay type: cell-based, HEK293
Cannabinoid receptor 1 [2] = target: T1, Cannabinoid receptor 1; experiment: biochemical; assay type: cell-based, CHO-K1
Cannabinoid receptor 2 [3] = target: T2, Cannabinoid receptor 2 (Homo sapiens, UniProt P34972); experiment: Displacement of [3H]CP-55940 from human CB2 receptor expressed in CHO-K1 cells; assay type: cell-based
Method in brief: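 Human CB2 expressed in CHO-K1 cell membranes, […]. Nonspecific binding with 10 µM unlabeled agonist. Glass-fiber filtration, then liquid scintillation counting. Duplicates, 3-6 independent experiments.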

Cannabinoid receptor 1 [4] = target: T1, Cannabinoid receptor 1; experiment: Binding affinity to CB1 receptor
Method in brief: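 Membranes from HEK-293 cells expressing human CB1. […] incubated with tritiated agonist radioligand (7.2 nM) or [3H]SR141716 (20 nM) in 50 mM Tris-HCl, 1 mM EDTA, 3 mM MgCl2, 5 mg/mL BSA, pH 7.4, for 1 h at 30 °C. Nonspecific binding taken with 10 µM unlabeled ligand. Filtration, then scintillation counting. Duplicates, 3-6 independent experiments.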

Cannabinoid receptor 2 [5] = target: T2, Cannabinoid receptor 2; experiment: Binding affinity to CB2 receptor
Method in brief: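 Human CB2 expressed in CHO-K1 cell membranes, […]. Displacement of tritiated agonist radioligand (ca. 130 Ci/mmol, 7.2 nM) in Tris-HCl/EDTA/MgCl2/BSA buffer at pH 7.4, 1 h at 30 °C. Nonspecific binding with 10 µM unlabeled agonist. Glass-fiber filtration, then liquid scintillation counting. Duplicates, 3-6 independent experiments.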

Homo sapiens = organism: Homo sapiens; experiment: Selectivity for human CB2 receptor over human CB1 receptor

T2 sequence (P34972 whole entry): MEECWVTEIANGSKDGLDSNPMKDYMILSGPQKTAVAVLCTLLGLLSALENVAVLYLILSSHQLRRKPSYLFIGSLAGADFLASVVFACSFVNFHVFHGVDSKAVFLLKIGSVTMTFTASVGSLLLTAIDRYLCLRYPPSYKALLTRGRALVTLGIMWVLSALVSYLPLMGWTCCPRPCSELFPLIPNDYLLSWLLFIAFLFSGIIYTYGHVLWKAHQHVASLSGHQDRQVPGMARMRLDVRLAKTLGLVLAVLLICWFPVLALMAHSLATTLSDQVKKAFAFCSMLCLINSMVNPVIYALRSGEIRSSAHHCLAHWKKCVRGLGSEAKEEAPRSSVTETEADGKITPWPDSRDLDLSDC
T1 sequence (P21554 whole entry): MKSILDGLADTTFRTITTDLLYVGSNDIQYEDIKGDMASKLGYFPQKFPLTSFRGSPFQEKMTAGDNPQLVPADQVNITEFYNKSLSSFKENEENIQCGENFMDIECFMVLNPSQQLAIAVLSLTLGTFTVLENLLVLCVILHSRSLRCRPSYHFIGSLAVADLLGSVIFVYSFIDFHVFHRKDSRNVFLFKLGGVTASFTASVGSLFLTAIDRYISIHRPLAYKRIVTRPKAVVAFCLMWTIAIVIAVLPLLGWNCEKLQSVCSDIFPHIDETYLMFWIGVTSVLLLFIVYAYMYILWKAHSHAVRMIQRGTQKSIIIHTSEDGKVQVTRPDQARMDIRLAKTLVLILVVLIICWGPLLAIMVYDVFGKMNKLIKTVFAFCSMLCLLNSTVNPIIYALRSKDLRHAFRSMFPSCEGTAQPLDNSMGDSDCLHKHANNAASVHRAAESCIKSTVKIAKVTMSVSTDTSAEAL

Ki (Cannabinoid receptor 1 [1]) | Ki (Cannabinoid receptor 1 [2]) | Ki (Cannabinoid receptor 2 [3]) | Ratio (Homo sapiens) | SMILES | Ki (Cannabinoid receptor 1 [4]) | Ki (Cannabinoid receptor 2 [5])
194 nM | 116 nM | 758 nM | – | Cc1cc(Cl)cc(C)c1-c1c(C)c(C(=O)NN2CCCCC2)nn1-c1ccc(Cl)cc1Cl | – | –
40.9 nM | 14.7 nM | 492 nM | – | O=C(NN1CCCCC1)c1nn(-c2ccc(Cl)cc2Cl)c2c1CCCCc1cc(Cl)ccc1-2 | – | –
18.4 nM | 5.55 nM | – | – | O=C(NN1CCCCC1)c1nn(-c2ccc(Cl)cc2Cl)c2c1CCCc1cc(Cl)ccc1-2 | 0.00035 nM | 20 nM
– | – | – | 80 | Cc1c(C(=O)NN2CCCCC2)nn2c3ccc(Cl)cc3c3cc(Cl)ccc3c12 | – | –
16.1 nM | 5.83 nM | 1120 nM | – | Cc1cc(Cl)ccc1-c1c(C)c(C(=O)NN2CCCCC2)nn1-c1ccc(Cl)cc1Cl | – | –
34.2 nM | 17.9 nM | 1040 nM | – | Cc1c(C(=O)NN2CCCCC2)nn(-c2ccc(Cl)cc2Cl)c1-c1ccc(Cl)cc1Cl | – | –
261 nM | 148 nM | 1110 nM | – | Cc1c(C(=O)NN2CCCCC2)nn(-c2c(Cl)cc(Cl)cc2Cl)c1-c1ccc(Cl)cc1Cl | – | –
251 nM | 152 nM | 1780 nM | – | Cc1cc(Cl)ccc1-c1c(C)c(C(=O)NN2CCCCC2)nn1-c1c(Cl)cc(Cl)cc1Cl | – | –
– | – | – | – | O=C(NN1CCCCC1)c1nn(-c2ccc(Cl)cc2Cl)c2c1CCc1cc(Cl)ccc1-2 | 15 nM | 230 nM
